Data: ChEMBL document CHEMBL1133667, “A structure-affinity relationship study on derivatives of N-[2-[4-(4-Chlorophenyl)piperazin-1-yl]ethyl]-3-methoxybenzamide, a high-affinity and selective D(4) receptor ligand” (J Med Chem, 2000)

Assays:
D(2) dopamine receptor [1] = biological target: T1, D(2) dopamine receptor (Homo sapiens, UniProt P14416); test: In vitro binding affinity at human Dopamine receptor D2 (long) by [3H]spiroperidol displacement.
[2] = biological target: T2, 5-hydroxytryptamine receptor 1A (Rattus norvegicus, UniProt P19327); test: In vitro binding affinity at 5-hydroxytryptamine receptor 1A receptor in rat hippocampal membranes by [3H]8-OH-DPAT displacement.; type: cell membranes, Hippocampus
T2 sequence (P19327 whole entry): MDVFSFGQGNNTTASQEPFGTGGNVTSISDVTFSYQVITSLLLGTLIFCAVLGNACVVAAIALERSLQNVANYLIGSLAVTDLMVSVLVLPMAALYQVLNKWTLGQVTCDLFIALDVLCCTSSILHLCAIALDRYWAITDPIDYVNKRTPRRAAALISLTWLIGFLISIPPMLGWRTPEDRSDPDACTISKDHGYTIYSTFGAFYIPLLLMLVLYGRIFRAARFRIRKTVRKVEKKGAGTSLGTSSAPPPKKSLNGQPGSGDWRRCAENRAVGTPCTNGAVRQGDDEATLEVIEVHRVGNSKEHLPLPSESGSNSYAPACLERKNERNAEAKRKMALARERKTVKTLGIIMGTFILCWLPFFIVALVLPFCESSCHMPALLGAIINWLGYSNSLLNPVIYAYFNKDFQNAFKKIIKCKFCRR

[3] = biological target: T3, Adrenergic receptor alpha-1 (Rattus norvegicus, UniProt P15823+P23944+P43140); test: In vitro binding affinity towards alpha-1 adrenergic receptor by using [3H]prazosin in rat brain cortex membranes.; type: cell membranes
T3 sequence (P15823 whole entry): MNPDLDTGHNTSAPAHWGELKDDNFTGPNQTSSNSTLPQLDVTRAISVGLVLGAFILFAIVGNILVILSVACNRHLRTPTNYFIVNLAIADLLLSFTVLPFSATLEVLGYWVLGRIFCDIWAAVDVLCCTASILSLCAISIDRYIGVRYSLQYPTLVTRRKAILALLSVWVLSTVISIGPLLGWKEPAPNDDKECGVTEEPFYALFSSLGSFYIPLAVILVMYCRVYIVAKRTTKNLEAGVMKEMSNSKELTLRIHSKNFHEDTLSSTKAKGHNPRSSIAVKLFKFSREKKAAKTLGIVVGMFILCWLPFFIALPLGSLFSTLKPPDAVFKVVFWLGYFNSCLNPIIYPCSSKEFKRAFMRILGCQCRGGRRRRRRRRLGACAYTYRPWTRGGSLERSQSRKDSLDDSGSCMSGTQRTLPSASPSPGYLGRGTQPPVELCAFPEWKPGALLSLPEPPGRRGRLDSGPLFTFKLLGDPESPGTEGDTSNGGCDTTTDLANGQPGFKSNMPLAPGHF
T3 sequence (P23944 whole entry): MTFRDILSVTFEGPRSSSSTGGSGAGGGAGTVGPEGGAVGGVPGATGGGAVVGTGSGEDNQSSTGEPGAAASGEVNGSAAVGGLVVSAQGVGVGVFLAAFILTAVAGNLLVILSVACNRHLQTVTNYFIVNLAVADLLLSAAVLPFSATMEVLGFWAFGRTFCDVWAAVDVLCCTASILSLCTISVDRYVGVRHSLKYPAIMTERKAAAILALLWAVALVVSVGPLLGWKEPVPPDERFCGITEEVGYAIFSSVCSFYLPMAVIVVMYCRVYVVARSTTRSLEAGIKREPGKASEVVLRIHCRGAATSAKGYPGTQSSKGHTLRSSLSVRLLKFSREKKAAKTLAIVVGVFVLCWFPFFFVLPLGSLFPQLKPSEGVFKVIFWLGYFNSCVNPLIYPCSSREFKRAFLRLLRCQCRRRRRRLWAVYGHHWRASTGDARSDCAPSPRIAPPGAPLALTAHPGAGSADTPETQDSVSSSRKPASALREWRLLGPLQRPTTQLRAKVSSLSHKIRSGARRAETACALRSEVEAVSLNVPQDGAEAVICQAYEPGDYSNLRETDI
T3 sequence (P43140 whole entry): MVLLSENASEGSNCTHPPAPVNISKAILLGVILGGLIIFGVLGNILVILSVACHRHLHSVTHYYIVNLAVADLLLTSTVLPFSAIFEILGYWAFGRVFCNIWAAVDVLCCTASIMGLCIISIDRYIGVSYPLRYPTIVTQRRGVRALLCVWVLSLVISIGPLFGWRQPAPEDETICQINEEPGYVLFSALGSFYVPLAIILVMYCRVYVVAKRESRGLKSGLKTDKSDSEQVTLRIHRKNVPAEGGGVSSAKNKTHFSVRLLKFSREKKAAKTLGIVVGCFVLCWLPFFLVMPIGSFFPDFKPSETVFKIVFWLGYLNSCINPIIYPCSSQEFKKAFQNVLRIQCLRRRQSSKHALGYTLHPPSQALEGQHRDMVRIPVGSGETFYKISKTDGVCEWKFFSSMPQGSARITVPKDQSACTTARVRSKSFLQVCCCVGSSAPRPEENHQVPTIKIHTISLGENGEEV

D(4) dopamine receptor = biological target: T4, D(4) dopamine receptor (Homo sapiens, UniProt P21917); test: In vitro binding affinity at human Dopamine receptor D4.4 by [3H]YM-09151-2 displacement.
T4 sequence (P21917 whole entry): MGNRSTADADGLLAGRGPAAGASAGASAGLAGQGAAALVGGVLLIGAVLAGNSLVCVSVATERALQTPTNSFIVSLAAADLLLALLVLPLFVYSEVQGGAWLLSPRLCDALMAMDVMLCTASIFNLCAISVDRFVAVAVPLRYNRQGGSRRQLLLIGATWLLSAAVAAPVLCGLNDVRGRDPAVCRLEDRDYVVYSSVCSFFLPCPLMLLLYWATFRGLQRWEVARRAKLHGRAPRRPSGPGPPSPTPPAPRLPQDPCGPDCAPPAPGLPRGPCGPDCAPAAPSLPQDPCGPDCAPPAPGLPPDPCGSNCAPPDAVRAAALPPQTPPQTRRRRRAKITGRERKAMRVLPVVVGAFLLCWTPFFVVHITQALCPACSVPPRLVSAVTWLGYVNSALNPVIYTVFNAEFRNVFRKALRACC

[4] = biological target: T5, Adrenergic receptor alpha-1 (Rattus norvegicus) (UniProt P15823+P23944+P43140); test: (§1) Tested in vitro for % inhibition against alpha-1 adrenergic receptor; type: protein assay; parameters: concentration or dose not given beside the values; details: concentration not given here
Outline: (§2)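 Drug at 10^-5–10^-11 M, 50 min at 25 °C. Filtered on GF/B filters presoaked in 0.5% polyethylenimine. Nonspecific binding with 1 µM prazosin. Percentage inhibition of specific binding reported at the stated concentration.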

[5] = biological target: T6, 5-hydroxytryptamine receptor 1A (Rattus norvegicus) (UniProt P19327); test: Tested in vitro for % inhibition against (serotonin)5-HT 1A receptor.; details: concentration not given here
T6 sequence (whole entry): T2 sequence (P19327 whole entry)

[6] = biological target: T5, Adrenergic receptor alpha-1 (Rattus norvegicus); test: as §1; type: protein assay; details: concentration not given here; outline: as §2
D(2) dopamine receptor [7] = biological target: T1, D(2) dopamine receptor; test: In vitro binding affinity towards human Dopamine receptor D2L, using [3H]spiroperidol radioligand in Sf9 baculovirus expression.
[8] = biological target: T5, Adrenergic receptor alpha-1 (Rattus norvegicus); test: Tested in vitro for %inhibition against alpha-1 adrenergic receptor; type: protein assay; details: concentration not given here; outline: as §2

T1 sequence (P14416 whole entry): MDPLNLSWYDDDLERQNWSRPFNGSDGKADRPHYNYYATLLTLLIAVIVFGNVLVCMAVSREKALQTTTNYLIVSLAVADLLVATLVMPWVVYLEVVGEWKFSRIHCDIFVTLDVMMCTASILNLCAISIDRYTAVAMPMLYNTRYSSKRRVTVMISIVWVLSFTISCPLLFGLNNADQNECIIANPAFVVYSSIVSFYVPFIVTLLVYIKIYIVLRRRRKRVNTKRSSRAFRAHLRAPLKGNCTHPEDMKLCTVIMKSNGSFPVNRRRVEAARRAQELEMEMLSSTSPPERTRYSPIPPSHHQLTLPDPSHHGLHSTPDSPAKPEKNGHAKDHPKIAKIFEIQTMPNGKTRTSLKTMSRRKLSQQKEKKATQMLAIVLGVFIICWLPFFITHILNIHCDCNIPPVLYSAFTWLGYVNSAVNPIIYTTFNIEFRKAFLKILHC

| SMILES | Ki (D(2) dopamine receptor [1]) [nM] | Ki [2] [nM] | Ki [3] [nM] | Ki (D(4) dopamine receptor) [nM] | inhibition [4] [%] | inhibition [5] [%] | inhibition [6] [%] | Ki (D(2) dopamine receptor [7]) [nM] | inhibition [8] [%] |
| --- | --- | --- | --- | --- | --- | --- | --- | --- | --- |
| COc1cccc(NC(=O)CCN2CCN(c3ccc(Cl)cc3)CC2)c1 | 282 | 859 | 303 | 42 |  |  |  |  |  |
| COc1cccc(C(=O)CCCCN2CCN(c3ccc(Cl)cc3)CC2)c1 | > 850 | 37 | 146 | 21 |  |  |  |  |  |
| COc1ccc2c(c1)C(=O)N(CCN1CCN(c3ccc(Cl)cc3)CC1)CC2 | 3960 | 11 | > 850 | 141 | 33 |  |  |  |  |
| COc1ccc2c(c1)C(CCCN1CCN(c3ccc(Cl)cc3)CC1)CCC2 (stereo unspecified) | 980 | 708 | > 850 | 391 | 19 |  |  |  |  |
| COc1cccc(C(=O)N(C)CCN2CCN(c3ccc(Cl)cc3)CC2)c1 | > 850 | > 850 | > 850 | 180 |  | 18 | 22 |  |  |
| COc1cccc(C(=O)CCCN2CCN(c3ccc(Cl)cc3)CC2)c1 | 2550 | 183 | 908 | 4 |  |  |  |  |  |
| COc1cccc(C(=O)CCCCCN2CCN(c3ccc(Cl)cc3)CC2)c1 | > 850 | 45 | 678 | 280 |  |  |  |  |  |
| COc1ccc2c(c1)C(NCCN1CCN(c3ccc(Cl)cc3)CC1)CCC2 (stereo unspecified) | 262 | > 850 | > 850 | 46 | 37 |  |  |  |  |
| COc1cccc(CNCCN2CCN(c3ccc(Cl)cc3)CC2)c1 | 5000 | > 850 | > 850 | 23 | 12 |  |  |  |  |
| COc1cccc2c1CCCC2CCCN1CCN(c2ccc(Cl)cc2)CC1 (stereo unspecified) | 3400 | 105 | > 850 | 416 | 34 |  |  |  |  |
| COc1cccc2c1CCN(CCN1CCN(c3ccc(Cl)cc3)CC1)C2=O |  | 451 | 631 | 42 |  |  |  | 3170 |  |
| COc1cccc(CCCCN2CCN(c3ccc(Cl)cc3)CC2)c1 | 2740 | 514 | > 850 | 204 |  |  |  |  | 25 |
| COc1cccc2c1CCCC2NCCN1CCN(c2ccc(Cl)cc2)CC1.Cl.Cl (stereo unspecified) | 3180 | 821 | > 850 | 32 | 27 |  |  |  |  |
